A selection: hits, their analogues and other compounds. The true share with any hit is near 1.8%.
NPY-Y1 PAM-ag = potentiators or agonists of human neuropeptide Y receptor Y1; NPY-Y1 expressing cells, potentiator/agonist activation; activation, % at 3.6 µM; actives 0.37% (n = 220,000); in the data active = activation above about 33%, passing the limit was not always enough;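 note: cells stimulated with NPY at EC10 then isoproterenol at EC100; 0% = low agonist plus stimulus and 100% = saturating agonist plus stimulus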
NPY-Y1 antag = blocks the human neuropeptide Y Y1 receptor; actives 1% (n = 200,000); inhibition, % at 3.6 µM; HEK293-CNG Y1 cells, membrane potential fluorescence; NPY at EC95, then isoproterenol; AID 1040; P25929;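 active = inhibition above the campaign mean inhibition of all tested compounds plus 3 SD, cut at about 20% in these data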;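 note: 0% = DMSO wells given NPY plus isoproterenol and 100% = isoproterenol alone without NPY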
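Material: HEK293 cells co-expressing NPY Y1 receptor and cyclic-nucleotide gated channel. Timing: compound incubation 1 h at room temperature, readout 45 min post-stimulation. Signal: fluorescence, membrane potential probe.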
NPY-Y2 PAM-ag = potentiators or agonists of human neuropeptide Y receptor Y2; P49146; cells expressing NPY-Y2, potentiator/agonist read-out; activation, % at 3.6 µM; actives 0.45% (n = 220,000); in the data active = activation above about 27%;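 note: cells stimulated with NPY near EC25 plus isoproterenol at EC100; 0% = vehicle plus submaximal agonist and 100% = vehicle plus saturating agonist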
Target sequence (P49146 whole entry, looked up): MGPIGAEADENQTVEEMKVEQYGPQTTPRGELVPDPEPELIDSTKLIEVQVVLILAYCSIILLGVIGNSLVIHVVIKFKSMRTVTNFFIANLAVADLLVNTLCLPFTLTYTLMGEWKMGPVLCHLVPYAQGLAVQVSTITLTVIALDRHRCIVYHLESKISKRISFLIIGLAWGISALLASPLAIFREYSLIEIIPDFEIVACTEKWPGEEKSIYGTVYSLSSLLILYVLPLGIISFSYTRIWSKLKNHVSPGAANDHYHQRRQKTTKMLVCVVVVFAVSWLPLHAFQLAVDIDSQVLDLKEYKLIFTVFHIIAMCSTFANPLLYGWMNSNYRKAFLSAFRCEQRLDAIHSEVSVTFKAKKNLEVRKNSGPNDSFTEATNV
NPY Y2 blocker = NPY-Y2 (human) receptor antagonism; P49146; NPY-Y2 expressing cells, antagonist mode; inhibition, % at 2.7 µM; actives 0.99% (n = 140,000); in the data active = inhibition above about 17%;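 note: 0% = vehicle with agonist challenge and 100% = reference antagonist with challenge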
Numbers without * were called inactive; . = not tested or not shown.

SMILES | NPY-Y1 PAM-ag | NPY-Y1 antag | NPY-Y2 PAM-ag | NPY Y2 blocker
CN(C)c1ccc(NC(=O)CSc2nc3ccccc3c(=O)n2C2CCCCC2)cc1 | 15.7 | -10.0 | -5.5 | -5.1
O=c1c2ccccc2nnn1COc1ccc(Cl)cc1Br | 14.8 | 8.6 | 4.2 | .
Cc1cc(C)c(S(=O)(=O)Nc2ccc(OCC(=O)O)cc2)c(C)c1 | 47.4* | -8.3 | 50.8* | -0.5
c1csc(-c2csc3nc(CN4CCOCC4)nc(NCc4ccc5c(c4)OCO5)c23)c1 | -59.2 | 44.2* | -31.1 | 35.8*
Cc1ccc(C2CC(C(F)(F)F)n3nc(C(=O)NCc4c(C)nn(C)c4C)c(Cl)c3N2)cc1 (stereo not given) | 48.2* | -17.9 | 39.3* | 3.3
Cc1cc(C)cc(NC(=S)NCc2ccc3c(c2)OCO3)c1 | -78.2 | 30.3* | -52.2 | 13.9
O=C(NCc1cccs1)C1CCCN1C(=O)Nc1ccccc1 (stereo not given) | 110.5* | -16.5 | 102.0* | 0.1
CCc1ccccc1NC(=O)CN(C)C(=O)CSc1nc2cc(Cl)ccc2s1 | 15.8 | 6.6 | -3.5 | 7.3
CCOc1ccccc1OCC(O)CNC (stereo not given) | 105.7* | -15.9 | 94.1* | -0.1
CCCNC(=O)C1CCN(S(=O)(=O)c2cccs2)CC1 | 21.3 | 0.3 | 10.0 | .
O=C(O)c1cc(Cl)c2c(c1)OCO2 | -17.3 | . | 0.6 | .
O=C(O)c1cc(NC(=O)c2ccc(Cl)c([N+](=O)[O-])c2)cc(C(=O)O)c1 | 12.7 | -6.9 | 2.2 | .
CCCn1c(SCC(=O)c2[nH]c(C)c(C(C)=O)c2C)n[nH]c1=O | 9.6 | . | 8.3 | .
Clc1ccc(CNCCC2=CCCCC2)cc1 | -18.5 | 1.1 | 11.2 | 3.6
Nc1nc(Cl)nc2c1ncn2[C@@H]1O[C@H](CO)[C@@H](O)[C@H]1O | -77.6 | 85.1* | -21.5 | 101.8*
CCOc1ccc2c(c1)/C(=N/N1C(=O)c3ccccc3C1=O)C(=O)N2 | 3.6 | -0.4 | -8.8 | .
CC(C)(C)c1cc(C(=O)O)n(Cc2ccc(Cl)cc2Cl)n1 | -18.1 | . | -8.3 | .
Cc1cccc(C)c1Nc1c(-c2ccsc2)nc2ncccn12 | 45.9* | -7.4 | 58.9* | -2.5
Cc1cc(C)nc(NCC(O)COc2ccccc2C)n1 (stereo not given) | 6.6 | -6.8 | 5.5 | 0.5
Cc1c(Nc2nc(-c3ccccc3)cs2)c(=O)n(-c2ccccc2)n1C | 59.3* | -1.5 | 78.5* | 1.1
O=C(C1CCC1)N1CCc2cc(S(=O)(=O)NCC3COc4ccccc4O3)ccc21 (stereo not given) | -48.5 | 24.1* | -23.7 | 19.5*
CCn1cc(CNCc2c(C(=O)N3CCCCC3)nc3c(C)cccn23)cn1 | -15.6 | 20.6* | -9.7 | .
Cc1c(Nc2ccc(C=O)cc2)c(=O)n(-c2ccccc2)n1C | -1.6 | 6.2 | 1.2 | .
S=c1[nH]nc(-c2cc(-c3ccsc3)n[nH]2)n1-c1cccc2ccccc12 | 8.2 | 10.1 | -0.1 | .
CCC(C)(C)n1nnnc1C(c1ccccc1)N1CCN(Cc2ccccc2)CC1 (stereo not given) | -4.2 | 11.4 | -14.4 | .
SMILES | NPY-Y1 PAM-ag | NPY-Y1 antag | NPY-Y2 PAM-ag | NPY Y2 blocker
Cc1ccc(C2CC(c3cccs3)n3nc(N)nc3N2)cc1 (stereo not given) | 2.2 | 22.3* | 11.8 | 0.4
CC(C)(C)c1ccc(Oc2ncccc2NC(=O)c2cccs2)cc1 | -29.4 | . | -38.4 | .
Cc1ccccc1NC(=O)C1CCCN1S(=O)(=O)c1cccc2cccnc12 (stereo not given) | 8.8 | 5.2 | 3.9 | 2.2
O=C(O)CSC1=NC(=Nc2ccc(Cl)cc2)C2(CCCCC2)N1c1cccc(C(=O)O)c1 | 0.8 | -2.3 | 5.7 | 1.4
O=C(NCCN1CCN(c2ccccc2)CC1)C1CCN(S(=O)(=O)N2CCOCC2)CC1 | 31.8* | -1.7 | -8.1 | -1.1
C=C(C)c1cccc(C(C)(C)NC(=O)N(Cc2ccccc2)Cc2ccco2)c1 | -5.1 | 14.3 | -9.4 | 27.8*
Nc1nonc1C(=O)NCCNCc1c(OCc2ccccc2F)ccc2ccccc12 | -69.3 | 33.8* | -30.9 | 49.8*
S=C(Nc1ccc(Cl)cc1)NN1CCOCC1 | -0.1 | 1.9 | -5.6 | -1.2
Cc1c(O)c(CN(C)C)cc2c1oc(=O)c1ccccc12 | 84.0* | . | 50.9* | .
COc1ccc(-c2c[n+](CC(=O)c3ccccc3)c3n2CCCCC3)cc1 | 9.1 | . | 15.2 | .
O=C(Nc1nnc(-c2ccco2)o1)C1CC1 | 19.7 | 0.2 | 10.5 | .
CCOc1ccccc1N=c1oc2cc(O)ccc2cc1C(=O)NCC1CCCO1 (stereo not given) | -45.3 | 36.3* | -11.6 | 25.0*
O=C(CCNS(=O)(=O)c1cccc2nsnc12)NCc1ccccc1Cl | 14.8 | 6.8 | -8.4 | .
N#CC(C(=O)c1ccccc1)=C1SCCS1 | 1.8 | . | 1.4 | .
Cc1ccc(Cn2c(=N)n(CC(O)COc3ccccc3)c3ccccc32)cc1 (stereo not given) | -57.4 | 35.6* | -24.7 | 33.7*
CC(CNCc1ccc2c(c1)OCO2)NCc1ccc2c(c1)OCO2 (stereo not given) | -37.1 | 24.2* | -20.0 | 19.2*
Cc1noc(C)c1C(=O)Nc1nc(C23CC4CC(CC(C4)C2)C3)cs1 | 44.7* | -11.5 | 72.2* | 0.2
CC(C)CCNC(=O)c1cccc(S(=O)(=O)N2CCc3ccccc32)c1 | -3.5 | 3.7 | -8.7 | 3.8
CC(=O)c1c(C)[nH]c(C(=O)N2CCc3ccccc32)c1C | 14.0 | -3.1 | 7.6 | 1.2
COCCNC(=O)CSc1nc2scc(-c3ccccc3)c2c(=O)[nH]1 | -7.0 | . | -14.6 | .
COC(=O)C(C)Sc1nc2c(c(=O)[nH]c(=O)n2C)n1CCCc1ccccc1 (stereo not given) | -46.9 | 45.8* | -11.9 | 46.2*
CN(C)c1ccc(NC(=O)c2ccc([N+](=O)[O-])cc2Cl)cc1 | 4.3 | -1.4 | 1.6 | 0.9
O=C(COC(=O)c1ccc([N+](=O)[O-])o1)Nc1cccc(S(=O)(=O)N2CCCCC2)c1 | 1.1 | 2.0 | 1.0 | .
CCOc1ccccc1CN(Cc1ccco1)S(=O)(=O)c1ccc(-n2cnnn2)c(OC)c1 | -11.2 | 38.0* | -21.1 | 17.6*
CC1=C(C(=O)NCCN2CCN(C)CC2)C2(CCC(C)CC2)OC1=O (stereo not given) | -7.7 | -0.1 | 47.5* | -1.8
CCCCC(CC)CNS(=O)(=O)c1ccc2c(c1)CCN2C(=O)CCC(=O)O (stereo not given) | 40.7* | -7.7 | 18.5 | -0.5
COc1ccc(NC(=O)CCCC2CCCCC2)cc1S(=O)(=O)N1CCCCC1 | -17.0 | 29.2* | -6.9 | 17.7*

Screening data as filed in PubChem BioAssay.
